In ChEMBL document CHEMBL4513216, “Probing the Open Global Health Chemical Diversity Library for Multistage-Active Starting Points for Next-Generation Antimalarials” (ACS Infect Dis, 2020):

Assay: Toxicity liver stage against HepG2, at 10uM
Format: cell-based
Set-up: test concentration 10 uM, cell line HepG2-A16-CD81EGFP
Settings: human, HepG2-A16-CD81EGFP cells; read-out: INHIBITION
Outline: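 Uninfected HepG2-A16-CD81EGFP cells, 3 × 10^3 per well, 1536-well, plated on prespotted compound at 10 μM final, parasite-free screening media added to match infected plates; puromycin 10 μM positive, DMSO 0.5% negative; run in parallel with 48 h PbLuc assay at 37 °C, 5% CO2; viability by CellTiter-Glo luminescence, normalized to controls.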

## Cc1nnc([C@@H]2CCO[C@@H]3CCN(C(=O)Cc4ccccn4)C[C@@H]32)o1
  cytotoxicity at 10 µM: 10.1%

## CC(=O)NCC(=O)N1CCC(c2cncc(Oc3cccnc3)n2)CC1
  cytotoxicity at 10 µM: -19.5%

## CS(=O)(=O)N1CCO[C@@H]2CN(Cc3ccc(F)cc3)C[C@@H]2C1
  cytotoxicity at 10 µM: 4.74%

## Cc1nccn1-c1ccc(N2CCC(NC(C)C(C)C)CC2)cc1 (stereo not drawn)
  cytotoxicity at 10 µM: -7.33%

## CC(NC(=O)NCCCO)c1ccc2c(c1)NC(=O)CO2 (stereo not drawn)
  cytotoxicity at 10 µM: -3.05%

## COC1(CNS(=O)(=O)c2ccccc2Br)CCSC1 (stereo not drawn)
  cytotoxicity at 10 µM: -8.26%

## CCOC(=O)N1CC(=O)N(Cc2ccc(OC)cc2)CC(O)C1 (stereo not drawn)
  cytotoxicity at 10 µM: -2.67%

## O=C(NCCCn1cncn1)NCC(c1ccco1)N1CCCCC1 (stereo not drawn)
  cytotoxicity at 10 µM: 0.987%

## O=C(c1cscn1)N1CC[C@H]2C[C@H](c3nnc(C4CC4)o3)O[C@@H]2C1
  cytotoxicity at 10 µM: -111%

## CC(=O)OC1CN(c2nc3c(C(F)(F)F)cccc3s2)C1
  cytotoxicity at 10 µM: -5.17%

## CCC[C@H]1CN(c2cncc(C(=O)N3CCCCC3)n2)C[C@@H]1N(C)C
  cytotoxicity at 10 µM: -11.2%

## CCCn1ccnc1-c1nccn1CCn1cnnc1
  cytotoxicity at 10 µM: -3.53%

## COc1ccc(CN(C)[C@@H]2CN(C(=O)c3cnn(C)c3)C[C@H]2O)cc1
  cytotoxicity at 10 µM: -21.9%

## O=C(c1ccsc1)N1CCC(c2nnc(C3CC3)o2)CC1
  cytotoxicity at 10 µM: 12.3%

## Cc1ccnn1CCC(=O)N1CCC(c2cnccn2)CC1
  cytotoxicity at 10 µM: -26.1%

## CN(C)C(=O)Cc1ccc(NC(=O)c2cn(C)nn2)cc1
  cytotoxicity at 10 µM: -5.27%

## CSCCC1CC(=O)Nc2cc(O)c(C)cc21 (stereo not drawn)
  cytotoxicity at 10 µM: 1.97%

## Cc1ccc(C(=O)N2CCO[C@H]3[C@H](OCC4CCOCC4)CC[C@@H]32)o1
  cytotoxicity at 10 µM: 4.28%

## Cc1nnc2n1CCN(C(=O)CN1C(=O)C(C)Oc3ccccc31)C2 (stereo not drawn)
  cytotoxicity at 10 µM: -0.905%

## CN(Cc1nnc(C2CC2)n1C)C1CCN(Cc2ccc(F)cc2)C1 (stereo not drawn)
  cytotoxicity at 10 µM: -7.17%

## Cc1cnn(CC2CCCN2Cc2nnc(C3CC3)n2C)c1 (stereo not drawn)
  cytotoxicity at 10 µM: -12.2%

## CC(C)=CCN1CC2(CCN(Cc3ncc[nH]3)CC2)CC1=O
  cytotoxicity at 10 µM: -10.8%

## COc1ccc([C@@H]2CN(C(=O)CCc3cc(Cl)no3)C[C@H]2N(C)C)cc1
  cytotoxicity at 10 µM: 6.1%

## COc1cccc(OC2CN(C(=O)c3ccnc(OC)c3)C2)c1
  cytotoxicity at 10 µM: -6.52%

## COc1ccc(NC(=O)Nc2c(O)c3ccccc3oc2=O)cc1
  cytotoxicity at 10 µM: -9.87%

## CN(Cc1ccc(N2CCOCC2)cc1)Cc1noc(C(C)(C)C)n1
  cytotoxicity at 10 µM: 14%

## Cc1ccc(N2CCCC(NCc3ccc4c(c3)OCCO4)C2)nn1 (stereo not drawn)
  cytotoxicity at 10 µM: -20.1%

## COc1ccccc1C(C)N(C)Cc1nc2c(cnn2C)c(=O)[nH]1 (stereo not drawn)
  cytotoxicity at 10 µM: -9.1%

## Cc1cccc(CN(Cc2ccccn2)S(=O)(=O)N(C)C)c1
  cytotoxicity at 10 µM: -1.74%

## COc1ccc(Cl)cc1-c1cc(NC(=O)CNC(=O)C2CC2)[nH]n1
  cytotoxicity at 10 µM: -3.61%

## CCCNC(=O)CN1CCOC(CC)C1 (stereo not drawn)
  cytotoxicity at 10 µM: 2.98%

## Cc1nc(C)n(C2CCCN(C(=O)c3cccc4cn[nH]c34)C2)n1 (stereo not drawn)
  cytotoxicity at 10 µM: -8.86%

## Cc1ccc(NCc2cncc3c2CCN(Cc2ccccn2)C3)nn1
  cytotoxicity at 10 µM: -6.4%

## CC(C)C(=O)N1CCN(Cc2csc(-c3ccccn3)n2)CC1
  cytotoxicity at 10 µM: -5.71%

## O=C(CSCC1CC1)N1CCC2(CCCN(C3CCOCC3)C2=O)C1 (stereo not drawn)
  cytotoxicity at 10 µM: -127%

## CNC(=O)[C@@H]1CN(C(=O)CCOC)C[C@H]1c1ccnc(N2CCCC2)n1
  cytotoxicity at 10 µM: -3.43%

## O=S(=O)(NCC1CCN(c2cnccn2)CC1)c1c(F)cccc1F
  cytotoxicity at 10 µM: 10.4%

## O=C(c1ccc(-n2cnnc2)cc1)N1CCCC(n2ccnc2)C1 (stereo not drawn)
  cytotoxicity at 10 µM: -10.7%

## O=C1[C@H]2CN(Cc3ccncc3)C[C@H]2CN1c1ccsc1
  cytotoxicity at 10 µM: -81.1%

## Cc1ccc(CSc2nc(N)cc(NCC(=O)N3CCNCC3)n2)cc1
  cytotoxicity at 10 µM: -4.62%

## Cc1csc(N2CCN(Cc3nccn3C)CC2C)n1 (stereo not drawn)
  cytotoxicity at 10 µM: -0.274%

## Cc1[nH]ncc1C(=O)N1CCCC(n2cncn2)C1 (stereo not drawn)
  cytotoxicity at 10 µM: 7.75%

## CCC1COCCN1C(=O)CNC(=O)c1ccc2c(c1)CCC2 (stereo not drawn)
  cytotoxicity at 10 µM: 8.08%

## CC(C)n1cc(CN2CCCN(C(=O)C(C)n3cccn3)CC2)cn1 (stereo not drawn)
  cytotoxicity at 10 µM: -17.9%

## COC(=O)c1cc(OCC2CCC2)cc(C(=O)N[C@@H](C)CO)c1
  cytotoxicity at 10 µM: -2.18%

## Fc1cccc(-n2ccc(CN3CCCCC3Cn3cncn3)n2)c1 (stereo not drawn)
  cytotoxicity at 10 µM: -3.81%

## CC(C)n1c(=O)c2ccccc2n(CCN2CCCCC2)c1=O
  cytotoxicity at 10 µM: -16.6%

## O=C(NC[C@H]1OC[C@@H](NC2COC2)[C@@H]1O)c1cccs1
  cytotoxicity at 10 µM: 0.0331%

## CCCn1ccnc1-c1nccn1CCN(C)C
  cytotoxicity at 10 µM: -1.04%

## COc1cncc(-n2nc(C)c(CC(C)=O)c2C)c1
  cytotoxicity at 10 µM: -12.8%

## N#Cc1cn(C2CC2)c(=O)n(CC(O)c2ccccc2F)c1=O (stereo not drawn)
  cytotoxicity at 10 µM: 3.97%

## CCc1ccccc1CN1CCN(Cc2ncc[nH]2)[C@H]2CS(=O)(=O)C[C@H]21
  cytotoxicity at 10 µM: 2.03%

## CO[C@H]1CN(C(C)C)C[C@@H]1NC(=O)c1cc(-c2ccccc2F)n[nH]1
  cytotoxicity at 10 µM: -6.01%

## Cc1ccc(C(=O)NCc2ccc(N3CCNC(=O)C3)c(F)c2)cc1
  cytotoxicity at 10 µM: -3.31%

## COc1cccc2c1ccn2CC(=O)N[C@@H](CCSC)C(=O)O
  cytotoxicity at 10 µM: 3.2%

## Cc1c(C(=O)N(C)CC(F)(F)F)nnn1-c1ccccc1Cl
  cytotoxicity at 10 µM: -1.58%

## COc1nn(C)c2c1CCCN(C(=O)c1cnccn1)C2
  cytotoxicity at 10 µM: -84.3%

## O=C(NC[C@H]1OC[C@@H](NC2CCC2)[C@@H]1O)c1cccs1
  cytotoxicity at 10 µM: 1.76%

## NCc1cn(CC2CCCN(C(=O)NCCc3ccc(F)cc3)C2)nn1 (stereo not drawn)
  cytotoxicity at 10 µM: 17.2%

## Cc1noc(C(C)C)c1C(=O)N1CCOCC1CC(=O)c1ccco1 (stereo not drawn)
  cytotoxicity at 10 µM: 2.09%

## COc1cccc([C@@H]2N[C@H](c3nccs3)Cc3ccsc32)c1OC
  cytotoxicity at 10 µM: 5.24%

## Fc1cnc(N2C[C@@H]3COC[C@]3(COc3ccccn3)C2)nc1
  cytotoxicity at 10 µM: -5.43%

## Cn1cccc1CNCC1CCCn2cc(C(C)(C)C)nc21 (stereo not drawn)
  cytotoxicity at 10 µM: -19.8%

## Cc1ncsc1C(=O)NC1CCN(CC(=O)N(C)C(C)(C)C#N)CC1
  cytotoxicity at 10 µM: -3.88%

## NC(=O)C1CCCN(Cc2ccc(C(=O)Nc3cnns3)cc2)C1 (stereo not drawn)
  cytotoxicity at 10 µM: 13.7%

## N[C@@H]1c2ccccc2C2(CCN(c3cnc4ccccc4n3)CC2)[C@H]1O
  cytotoxicity at 10 µM: -2.45%

## CN(Cc1noc(C(C)(C)C)n1)CC1CCN(CCO)CC1
  cytotoxicity at 10 µM: 7.17%

## CC(C)C(=O)N1CCC(CNc2nc(C(C)C)nc3c2cnn3C)CC1
  cytotoxicity at 10 µM: -4.25%

## CC(=O)N1CCC(c2cccc(Oc3ccccc3)n2)CC1
  cytotoxicity at 10 µM: -0.0757%

## O=C(c1ccno1)N1CCc2ncnc(-c3ccncc3)c2CC1
  cytotoxicity at 10 µM: 6.59%

## CC(C(=O)NCc1ccc(N2CCCC2)nc1)n1cncn1 (stereo not drawn)
  cytotoxicity at 10 µM: -22.4%

## Cc1cnn(CC2CCCN2Cc2cc(=O)n3cccc(C)c3n2)c1 (stereo not drawn)
  cytotoxicity at 10 µM: 0.442%

## CN(C)c1ncccc1N(C)C(=O)Cn1cc(-c2ccccc2)nn1
  cytotoxicity at 10 µM: -2.2%

## CC(=O)c1cc(CN2C[C@@H](N(C)C)[C@H](C(C)C)C2)cs1
  cytotoxicity at 10 µM: 0.305%

## O=C1NC2(CCN(Cc3nccs3)CC2)CC1c1ccncc1 (stereo not drawn)
  cytotoxicity at 10 µM: -1.31%

## Cc1nn(C)cc1C1=NS(=O)(=O)N(C)C(C(=O)Nc2ccc(Br)cc2)=C1
  cytotoxicity at 10 µM: 3.46%

## CC(=O)N1CCCC1c1cccc(C)c1C (stereo not drawn)
  cytotoxicity at 10 µM: 10.8%

## CN1CC(=O)N(c2ccccc2)CC12CCN(C(=O)c1cccs1)C2 (stereo not drawn)
  cytotoxicity at 10 µM: -79.3%

## Cc1ncn(CCNC(=O)Nc2ccc(F)c(Cl)c2)c(=O)c1C
  cytotoxicity at 10 µM: -2.93%

## CCc1noc(CS(=O)(=O)C/C=C/c2ccccc2)n1
  cytotoxicity at 10 µM: -18.4%

## COCCNc1cccc(C2CCCN2)n1 (stereo not drawn)
  cytotoxicity at 10 µM: -25.9%

## C[C@H](O)CNc1cc(-c2cn[nH]c2)ncn1
  cytotoxicity at 10 µM: -15.6%

## CNC(=O)Cc1ccccc1NC(=O)C1CCCC1
  cytotoxicity at 10 µM: 31.1%

## Cc1noc([C@@H]2C[C@H]3OCC[C@H]3N(Cc3cc(C)c(C)o3)C2)n1
  cytotoxicity at 10 µM: -72.2%

## COc1cc(CNc2nc(C(F)(F)F)no2)cc(OC)c1OC
  cytotoxicity at 10 µM: 1.66%

## CN1CCc2c(C#N)c(NCc3ccccc3)n3cnnc3c2C1
  cytotoxicity at 10 µM: 3.93%

## CCNC(=O)CCN1CCC(c2cc(N3CCOCC3)nc(C)n2)CC1
  cytotoxicity at 10 µM: -10.8%

## CS(=O)(=O)c1nnc(NC(=O)CCc2ccc(Cl)s2)[nH]1
  cytotoxicity at 10 µM: 6.13%

## C1CCCN(c2nc(C3CC3)ns2)CC1
  cytotoxicity at 10 µM: -12.3%

## COc1cc(F)c(CN2CCN(CC(C)C)C(=O)C2C)cc1OC (stereo not drawn)
  cytotoxicity at 10 µM: 1.63%

## O=C(c1n[nH]c(=O)c2ccccc12)N1CCCCC1c1ccn[nH]1 (stereo not drawn)
  cytotoxicity at 10 µM: -0.285%

## CC1CCN(CCNC(=O)c2sccc2C2CC2)CC1
  cytotoxicity at 10 µM: -144%

## COc1ccccc1[C@@H]1CN(CC2CCC2)C[C@H]1C(=O)O
  cytotoxicity at 10 µM: -1.02%

## COc1ccc(-c2n[nH]c(C)c2CC(=O)N2CCOCC2)cc1
  cytotoxicity at 10 µM: -14.2%

## Cc1ccc(C(=O)N2C[C@@H]3CN(S(C)(=O)=O)CCO[C@@H]3C2)o1
  cytotoxicity at 10 µM: -2.42%

## Cc1cccc(CN2C[C@H](OCc3csc(C)n3)[C@H]3COC[C@H]32)n1
  cytotoxicity at 10 µM: 3.22%

## CCc1noc(C2CCCCN2C(=O)c2ccoc2C)n1 (stereo not drawn)
  cytotoxicity at 10 µM: 12.5%

## CN(C)CC1CSCCCN1C(=O)c1ccc(-c2ccccc2)cc1 (stereo not drawn)
  cytotoxicity at 10 µM: 4.54%

## CN1CCN([C@@H]2CN(C(=O)c3ccnnc3)[C@@H]3CCCO[C@H]23)CC1
  cytotoxicity at 10 µM: 7.16%

## N#CC1CCCN(C(=O)Cn2ncc(N3CCCC3)cc2=O)C1 (stereo not drawn)
  cytotoxicity at 10 µM: -6.36%

## CCC(=O)N(CC)C(c1cccnc1)c1ccc2c(c1)CCO2 (stereo not drawn)
  cytotoxicity at 10 µM: 2.94%

## Cc1csc(C(C#N)C(=O)NCc2cccnc2)n1 (stereo not drawn)
  cytotoxicity at 10 µM: 9.6%

## CCOc1ccc(S(=O)(=O)C(C)C(=O)Nc2cc(C)no2)cc1 (stereo not drawn)
  cytotoxicity at 10 µM: 5.07%

## CCOC(=O)c1cc2n(n1)CCCO2
  cytotoxicity at 10 µM: 3.86%

## Cc1ccc(OC2(C(=O)O)CCN(C/C=C/c3ccco3)CC2)cc1
  cytotoxicity at 10 µM: -14.4%

## CC(C)OCCCNC(=O)CC1(Cn2cnnn2)CCCCC1
  cytotoxicity at 10 µM: 9.18%

## COCCNC(=O)C(C)n1nc(-c2ccco2)cc(N)c1=O (stereo not drawn)
  cytotoxicity at 10 µM: 2.62%

## CCC(CC)C(=O)N1CCC(c2nn(CCN)c3nccnc23)C1 (stereo not drawn)
  cytotoxicity at 10 µM: -25.5%
